The values below come from ChEMBL document CHEMBL4477200, “Design, Synthesis, and Preclinical Evaluation of 4-Substituted-5-methyl-furo[2,3-d]pyrimidines as Microtubule Targeting Agents That Are Effective against Multidrug Resistant Cancer Cells” (J Med Chem, 2016).

The source made the active and inactive calls. The calls are words filed in the database; no cut-off is given here.

Test [1] has as its system HeLa. Briefly: Antiproliferative activity against human HeLa cells after 48 hrs by SRB assay. Type of test: functional, cell-based. The method, boiled down: (§1)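 SRB assay; IC50 is the mean of three independent experiments, each run in triplicate. Cells were kept at 37 °C under 5% CO2. HeLa and SK-OV-3 lines (parental and MDR1-M6/6) were grown in Basal Medium Eagle with 10% FBS, 1% GlutaMAX and 50 µg/mL gentamycin. HeLa WTβIII was grown in DMEM with 10% FBS.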

The subject of test [2] is SK-OV-3. Briefly: Relative ratio of IC50 for human SKOV3 cells expressing MDR1-M6/6 to IC50 for human SKOV3 cells. Type of test: functional. The procedure, abridged: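 Rr is the IC50 in Pgp-expressing SK-OV-3 MDR1-M6/6 cells divided by the IC50 in parental SK-OV-3 cells. Both IC50s come from the SRB assay, averaging three independent experiments run in triplicate.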

In test [3] the test system is Tubulin (Rattus norvegicus). Briefly: Induction of microtubule depolymerization in rat A10 cells at 2 times EC50 incubated for 18 hrs by indirect immunofluorescence analysis.
In test [4] the test system is SK-OV-3. Briefly: Cytotoxicity against human SKOV3 cells assessed as growth inhibition after 48 hrs by SRB assay. It is filed as functional, cell-based. As to conditions: SK-OV-3, 48 h. The method, boiled down:
as §1

Test [5] concerns HeLa. Briefly: Antiproliferative activity against multidrug resistant human HeLa cells expressing wild type beta3 tubulin after 48 hrs by SRB assay. It is filed as functional, cell-based. The procedure, abridged:
as §1

The subject of test [6] is HeLa. Briefly: Cell cycle arrest in human HeLa cells assessed as accumulation at G2/M phase at 5 times IC50 after 18 hrs by flow cytometry (reference value: 17.11 +/- 1.09%). It is filed as functional.
Test [7] relates to SK-OV-3. Briefly: Antiproliferative activity against multidrug resistant human SKOV3 cells expressing MDR1-M6/6 after 48 hrs by SRB assay. It is filed as functional, cell-based. Particulars: SK-OV-3, 48 h. The procedure, abridged: as §1
Test [8] has as its system HeLa. Briefly: Relative ratio of IC50 for human HeLa cells expressing wild type beta3 tubulin to IC50 for human HeLa cells. It is filed as functional.
The target of the next test is Tubulin (Homo sapiens) (UniProt P68371+Q9H4B7+P0DPH7+P68366+Q13509+Q71U36+P04350+Q3ZCM7+P07437+P68363+Q9BQE3+Q6PEY2+Q13885+Q9BVA1+Q9BUF5). Nature of the test: Induction of microtubule disruption in human HeLa cells assessed as multipolarization of spindle at 5 times IC50 incubated for 18 hrs by indirect immunofluorescence analysis relative to vehicle-treated control. Type of test: cell-based. The method, boiled down:
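Mitotic spindles and microtubules were imaged by indirect immunofluorescence with a β-tubulin antibody and compared with vehicle-treated cells.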

Test [9] concerns the target T1, Tubulin (Bos taurus) (UniProt Q6B856+Q862L2+Q862F3). Briefly: Inhibition of [3H]colchicine binding to tubulin in bovine brain homogenate at 5 uM incubated for 10 mins by DEAE-cellulose filter assay. Type of test: tissue-based.
The next test addresses Tubulin (Bos taurus, UniProt Q6B856+Q862L2+Q862F3). Nature of the test: Inhibition of tubulin assembly in bovine brain […] assessed as reduction in turbidity increase preincubated for 15 mins followed by GTP addition measured for 20 mins by spectrophotometric analysis. The method, boiled down:
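Purified bovine brain tubulin, 1.0 mg/mL (10 µM), was preincubated 15 min at 30 °C in 0.8 M monosodium glutamate (pH 6.6) with compound and 4% DMSO. Mixtures were chilled and 0.4 mM GTP added. Turbidity was followed for 20 min at 30 °C. IC50 is the concentration halving the turbidity increase, interpolated between tested concentrations.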

Test [10] deals with T1, Tubulin (Bos taurus). Nature of the test: Displacement of [3H]colchicine from tubulin in bovine brain homogenate at 1 uM incubated for 10 mins by DEAE-cellulose filter assay. It is filed as tissue-based.
The subject of the next test is MDA-MB-435. Briefly: Antitumor activity against human MDA-MB-435 cells xenografted in nude mouse assessed as tumor growth inhibition at 20 mg/kg, ip dosed on days 0 , 2, 4, 6, 8 and 11 relative to control.

As to `CCc1ccc(N(C)c2ncnc3occ(C)c23)cc1`, the IC50 in the test with HeLa [1] was 120 nM; in the test on SK-OV-3 [4], 156 nM; in the test with HeLa [5] it was 159 nM; with SK-OV-3 [7], 162 nM. The “Ratio IC50” value with SK-OV-3 [2] is listed as 1; in the test with HeLa [8], 1.3. For the same compound, the outcome (in test [3]; on Tubulin (Homo sapiens)) was Active. Moreover, the Activity in the test on HeLa [6] came out at 76.19%.
Take `CSc1ccc(N(C)c2ncnc3occ(C)c23)cc1`: the inhibition at Tubulin (Bos taurus) [9] was determined as 94%; at Tubulin (Bos taurus) [10] it was 79%. The IC50 worked out at 1200 nM on Tubulin; 15.7 nM with HeLa [1]; 18.6 nM with SK-OV-3 [4]; 14.9 nM in the test on HeLa [5]; 32.1 nM in the test with SK-OV-3 [7]. The “Ratio IC50” value in the test with SK-OV-3 [2] came out at 1.7; in the test on HeLa [8] it was 0.9. Moreover, the outcome (in test [3]; on Tubulin (Homo sapiens)) was Active. Further, the Activity in the test with HeLa [6] came to 64.09%.
As to `CC(=O)O[C@H]1C(=O)[C@@]2(C)[C@H]([C@H](OC(=O)c3ccccc3)[C@]3(O)C[C@H](OC(=O)[C@H](O)[C@@H](NC(=O)c4ccccc4)c4ccccc4)C(C)=C1C3(C)C)[C@]1(OC(C)=O)CO[C@@H]1C[C@@H]2O`, the TGI entry in the test with MDA-MB-435 is “Active”.
As to `COc1ccc(/C=C\c2cc(OC)c(OC)c(OC)c2)cc1O` [COMBRETASTATIN A4], in the test on HeLa [6], the Activity is 67.58%.
Turning to `CCCN(c1ccc(OC)cc1)c1ncnc2occ(C)c12`, the inhibition on Tubulin (Bos taurus) [9] was found to be 92%; at Tubulin (Bos taurus) [10], 75%. The IC50 on Tubulin was 1100 nM; in the test with HeLa [1], 33.8 nM; in the test on SK-OV-3 [4], 40.3 nM; in the test with HeLa [5], 35.3 nM; in the test on SK-OV-3 [7], 71 nM. Besides, the figures for the “Ratio IC50” value in the test on SK-OV-3 [2] and in the test with HeLa [8] were 1.8 and 1, respectively. In addition, the result (in test [3]; on Tubulin (Homo sapiens)) was Active. In addition, the Activity in the test on HeLa [6] is 89.25%.
The compound `COc1ccc(N(c2ncnc3occ(C)c23)C(C)C)cc1` came in with an inhibition on Tubulin (Bos taurus) [9] of 47%. For the same compound, the IC50 on Tubulin is 3000 nM.
In the case of `CCCCN(c1ccc(OC)cc1)c1ncnc2occ(C)c12`, the inhibition is 87% at Tubulin (Bos taurus) [9] and 61% on Tubulin (Bos taurus) [10]. In addition, the IC50 was found to be 1300 nM on Tubulin; 111 nM in the test on HeLa [1]; 148 nM in the test on SK-OV-3 [4]; 116 nM with HeLa [5]; 200 nM in the test on SK-OV-3 [7]. Also, the “Ratio IC50” value in the test on SK-OV-3 [2] is on record as 1.4; in the test on HeLa [8] it was 1. Moreover, the outcome (in test [3]; at Tubulin (Homo sapiens)) was Active. Further, the Activity with HeLa [6] stood at 64.96%.
Take `CCN(c1ccc(OC)cc1)c1ncnc2occ(C)c12`: the inhibition at Tubulin (Bos taurus) [9] came out at 95%; at Tubulin (Bos taurus) [10], 84%. Further, the IC50 on Tubulin was 970 nM; in the test with HeLa [1], 15.8 nM; with SK-OV-3 [4], 14.5 nM; in the test on HeLa [5], 14.6 nM; in the test with SK-OV-3 [7], 18.3 nM. Besides, the “Ratio IC50” value came to 1.3 in the test with SK-OV-3 [2] and 0.9 with HeLa [8]. Further, the outcome (in [3]; at Tubulin (Homo sapiens)) was Active. Also, the Activity in the test on HeLa [6] is listed as 63.76%.
